The source of these data is ChEMBL document CHEMBL4251655 (Eur J Med Chem, 2018).

The assay concerns the target T1, Mitogen-activated protein kinase kinase kinase 5 (Homo sapiens) (UniProt Q99683).
T1 sequence (whole entry): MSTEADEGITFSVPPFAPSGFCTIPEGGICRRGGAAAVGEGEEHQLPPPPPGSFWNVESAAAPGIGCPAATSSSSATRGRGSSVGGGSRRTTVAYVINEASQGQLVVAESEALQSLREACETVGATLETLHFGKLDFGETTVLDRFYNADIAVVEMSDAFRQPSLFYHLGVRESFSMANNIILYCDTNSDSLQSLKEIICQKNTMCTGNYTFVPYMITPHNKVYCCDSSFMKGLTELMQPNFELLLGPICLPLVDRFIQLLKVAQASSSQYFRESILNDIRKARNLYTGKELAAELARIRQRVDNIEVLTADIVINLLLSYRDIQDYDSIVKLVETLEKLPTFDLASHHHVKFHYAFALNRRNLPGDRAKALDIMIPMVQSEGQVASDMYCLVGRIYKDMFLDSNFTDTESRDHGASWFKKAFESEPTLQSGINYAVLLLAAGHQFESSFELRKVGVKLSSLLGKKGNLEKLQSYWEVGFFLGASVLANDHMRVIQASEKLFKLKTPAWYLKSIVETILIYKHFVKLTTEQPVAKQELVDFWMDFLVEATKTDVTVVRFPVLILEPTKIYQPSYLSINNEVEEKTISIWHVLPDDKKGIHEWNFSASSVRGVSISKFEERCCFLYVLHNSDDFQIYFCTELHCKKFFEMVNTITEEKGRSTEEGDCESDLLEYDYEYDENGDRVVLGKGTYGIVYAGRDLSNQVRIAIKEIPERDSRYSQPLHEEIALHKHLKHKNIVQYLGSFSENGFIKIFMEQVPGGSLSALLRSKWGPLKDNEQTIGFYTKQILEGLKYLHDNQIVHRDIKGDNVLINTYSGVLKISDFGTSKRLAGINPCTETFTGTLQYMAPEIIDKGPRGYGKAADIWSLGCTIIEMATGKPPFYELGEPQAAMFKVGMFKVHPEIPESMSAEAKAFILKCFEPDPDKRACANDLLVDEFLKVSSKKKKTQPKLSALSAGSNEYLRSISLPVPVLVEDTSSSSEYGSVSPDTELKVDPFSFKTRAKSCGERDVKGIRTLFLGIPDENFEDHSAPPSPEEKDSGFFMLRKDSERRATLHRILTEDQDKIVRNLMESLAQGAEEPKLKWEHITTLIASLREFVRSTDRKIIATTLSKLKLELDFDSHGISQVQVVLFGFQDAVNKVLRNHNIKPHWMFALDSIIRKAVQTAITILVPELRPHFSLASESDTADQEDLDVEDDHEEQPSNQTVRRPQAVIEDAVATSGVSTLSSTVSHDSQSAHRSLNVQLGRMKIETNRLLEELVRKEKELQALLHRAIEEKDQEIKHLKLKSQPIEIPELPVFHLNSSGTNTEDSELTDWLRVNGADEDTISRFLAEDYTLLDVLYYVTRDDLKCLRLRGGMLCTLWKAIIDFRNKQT
Briefly: Inhibition of recombinant full length human ASK1 expressed in HEK293/AP1-Luc cells assessed as reduction in autophosphorylation at Thr-838 residue at 10 uM after 30 mins by Western blot analysis. In kind it is cell-based. Summed up:
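Stable HEK293/AP-1luc pools expressing wild-type or K709R full-length human ASK1 (or parental cells) plated in DMEM with 10% FBS, Geneticin and puromycin. Next day, washed in serum-free medium, then treated with 10 μM compound (final) at 37 °C for 30 min. Cells lysed in M-PER with protease/phosphatase inhibitors; protein by BCA; Western blot for ASK1, phospho-Thr838 ASK1 and α-tubulin.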

Active and inactive are the calls of the source. No cut-off for these calls is given here.

As for `COc1ccc(S(C)(=O)=O)cc1C(=O)Nc1cccc(-c2nncn2C(C)C)n1`, the inhibition result was “Active”.
